# Like-named read-outs stand apart in the source and are kept apart here.
# Tests used:
# [1] = format: in vivo, human (healthy Chinese volunteers); details: single doses over the range 0.25–0.50 mg
# [2] = cited from earlier work
# patients with asthma = details: oral 0.10, 0.25, and 0.50 mg once daily; cited from earlier work
# [3] = tested on: acute exacerbations of COPD; details: treated over 4 weeks; cited from earlier work
# [4] = cited from earlier work; remark: listed apart in the source
# [5] = Safety assessment: treatment-related adverse events; format: in vivo, human (healthy Chinese volunteers)
# Summary of the method: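 The same 12 volunteers received three single-dose periods (0.25, 0.375, 0.5 mg orally after >10 h fast, 10-day washouts), then 0.375 mg once daily for 11 days. Adverse events were collected by interview and monitoring and graded for relation to treatment (probably/possibly). Vital signs, physical examination, clinical laboratory tests and ECG were done at screening and at study completion.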
# PDE4 enzyme = details: in vitro; cited from earlier work
# [6] = after receiving 0.5 mg roflumilast
# [7] = single and multiple oral doses, all subjects
# [8] = single- and multiple-dose studies together
structure (smiles),measurement,setting,value
O=C(Nc1c(Cl)cncc1Cl)c1ccc(OC(F)F)c(OCC2CC2)c1 [Roflumilast],mean t1/2 over the three single-dose groups,[1],~ 20 hours
same,effective half-life (t1/2),[2]; after dosing of 0.5 mg roflumilast,8 to 31 h
same,effect of food intake on Cmax (decrease),[2]; food intake,~ 40%
same,effect of food intake on Tmax (delay),[2]; food intake,1 h
same,effect of food intake on the total inhibitory activity of PDE4,[2]; food intake,does not affect
same,effect on forced expiratory volume in 1 second,patients with asthma,statistically significant effects with dose-related increases from baseline
same,percentage of sputum neutrophils,[3],statistically significant greater reduction
same,sputum myeloperoxidase concentration,[3],statistically significant greater reduction
same,number of AEs reported,[4]; 15 subjects after receiving 0.5 mg roflumilast,59
same,"Abdominal discomfort, share of subjects",[4]; [6],20%
same,"Headache, share of subjects",[4]; [6],46.7%
same,"Nausea, share of subjects",[4]; [6],20%
same,subjects who exited the study because of AEs,"[4]; of 19 subjects, erectile dysfunction, visual flicker, blurred vision",2 subjects
same,number of TRAEs reported,[5]; 0.25 mg single dose,Seven
same,number of TRAEs reported,[5]; 0.375 mg multiple doses,25
same,serious adverse events,[5]; across the trial,no serious adverse events
same,overall safety and tolerability,"[5]; healthy Chinese volunteers, single doses 0.25–0.5 mg and multiple doses 0.375 mg",safe and well-tolerated
same,Any adverse event: number of subjects (%) reporting TRAEs,[5]; multiple doses 0.375 mg (n=12),12 subjects (%)
same,number of TRAEs of moderate degree,[5]; presenting as acute gastroenteritis,one
same,number of TRAEs of severe degree,[5]; presenting as diarrhea,one
same,"Diarrhea, share of subjects",[5]; [7],30.8%
same,"Dizziness, share of subjects",[5]; [7],53.8%
same,"Elevated creatine kinase level, share of subjects",[5]; [7],15.4%
same,"Elevated total bilirubin level, share of subjects",[5]; [7],15.4%
same,"Headache, share of subjects",[5]; [7],23.1%
same,"Nausea, share of subjects",[5]; [7],53.8%
same,"Upper respiratory tract infection, share of subjects",[5]; [7],23.1%
same,number of TRAEs of mild degree,[5]; [8],Forty-six
same,total number of treatment-related adverse events,[5]; [8],48
same,potency upon inhibition of the PDE4 enzyme relative to roflumilast N-oxide,PDE4 enzyme,three times more potent

# Reference: paper PMC6263297 (Drug Design, Development and Therapy, 2018)
